Source: paper PMC4367188 (ACS Chemical Neuroscience, 2015)
Entries after “also recorded” stand apart in the source; their conditions may differ.

Assays:
DAT = DAT (Mus musculus, UniProt Q61327); assay: dopamine uptake in mouse forebrain synaptosomes; format: biochemical; settings: 5 μM ML352
Procedure, shortened: (§1)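 Crude P2 synaptosomes from forebrains of male C57BL/6J mice (8–10 weeks), taken after decapitation under urethane. Incubated 10 min at 37 °C in Krebs bicarbonate buffer with 100 nM [3H]dopamine or [3H]serotonin ± test compound. Stopped on ice, rapidly filtered, counted by scintillation. Specific uptake defined with cocaine 1 μM (DAT) or citalopram 1 μM (SERT). Protein by BCA; n = 3.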

Cannabinoid CB1 = Cannabinoid CB1 (Homo sapiens, UniProt P21554); assay: Lead Profiling Screen radioligand binding
Dopamine D1 = Dopamine D1 (Homo sapiens, UniProt P21728); assay: Lead Profiling Screen radioligand binding
[1] = intrinsic clearance in hepatic microsomes; format: in vitro ADME; settings: rat; predicted hepatic clearance from microsomal CLint
[2] = molecular target: serotonin transporter (SERT) (Homo sapiens, UniProt P31645); assay: [3H]5-HT uptake in HEK293 hSERT cells; format: cell-based; settings: transfected HEK 293 cells
Adrenergic α1A = Adrenergic α1A (Rattus norvegicus, UniProt P43140); assay: Lead Profiling Screen radioligand binding
Calcium Channel N-Type = Calcium Channel N-Type (Rattus norvegicus, UniProt Q02294); assay: Lead Profiling Screen radioligand binding
WT hCHT = molecular target: T1, WT hCHT (Homo sapiens, UniProt Q9GZV3); assay: cell-surface biotinylation, CHT surface expression in WT hCHT HEK 293 cells; format: cell-based; settings: 5 μM, 15 min incubation
T1 sequence (Q9GZV3 1-580): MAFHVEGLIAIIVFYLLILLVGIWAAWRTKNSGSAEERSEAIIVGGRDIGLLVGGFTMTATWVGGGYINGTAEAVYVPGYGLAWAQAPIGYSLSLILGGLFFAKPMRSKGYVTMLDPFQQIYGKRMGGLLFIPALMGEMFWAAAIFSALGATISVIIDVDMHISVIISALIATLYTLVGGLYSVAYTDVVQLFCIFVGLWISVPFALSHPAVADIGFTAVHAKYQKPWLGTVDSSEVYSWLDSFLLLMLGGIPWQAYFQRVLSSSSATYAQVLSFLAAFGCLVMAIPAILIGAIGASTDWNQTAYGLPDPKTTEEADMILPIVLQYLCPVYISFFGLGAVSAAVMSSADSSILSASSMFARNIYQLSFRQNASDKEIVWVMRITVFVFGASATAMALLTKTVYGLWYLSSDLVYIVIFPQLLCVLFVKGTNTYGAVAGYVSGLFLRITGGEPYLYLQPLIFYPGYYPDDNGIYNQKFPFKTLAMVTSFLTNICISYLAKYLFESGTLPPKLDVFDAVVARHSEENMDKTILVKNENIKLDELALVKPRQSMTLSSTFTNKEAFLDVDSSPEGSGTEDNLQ

Adrenergic α2A = Adrenergic α2A (Homo sapiens, UniProt P08913); assay: Lead Profiling Screen radioligand binding
Histamine, H2 = Histamine, H2 (Homo sapiens, UniProt P25021); assay: Lead Profiling Screen radioligand binding
SERT = SERT (Mus musculus, UniProt Q60857); assay: serotonin uptake in mouse forebrain synaptosomes; format: biochemical; settings: 5 μM ML352
Procedure, shortened: as §1

hCHT LV-AA = hCHT LV-AA (Homo sapiens, UniProt Q9GZV3, L531A/V532A); assay: [3H]choline uptake in HEK 293 cells transfected with hCHT LV-AA; format: cell-based; settings: ML352 at 200 or 800 nM in saturation choline transport assays
[3] = system: nontransfected HEK 293 cells; assay: [3H]choline accumulation in nontransfected HEK 293 cells; format: cell-based, human; settings: 5 μM ML352; data not shown
Glutamate, Kainate = assay: Lead Profiling Screen radioligand binding; settings: 10 μM ML352
[4] = molecular target: Sertonin (5-Hydroxytrptamine) 5-HT3 (Homo sapiens, UniProt P46098); assay: Lead Profiling Screen radioligand binding
Neuropeptide Y Y2 = Neuropeptide Y Y2 (Homo sapiens, UniProt P49146); assay: Lead Profiling Screen radioligand binding
Potassium Channel [KATP] = assay: Lead Profiling Screen radioligand binding; settings: 10 μM ML352
hERG potassium channel = hERG potassium channel (Homo sapiens, UniProt Q12809); assay: Lead Profiling Screen radioligand binding
Bradykinin B1 = Bradykinin B1 (Homo sapiens, UniProt P46663); assay: Lead Profiling Screen radioligand binding
[5] = intrinsic clearance in hepatic microsomes; format: in vitro ADME; settings: human; predicted hepatic clearance from microsomal CLint
Endothelin ETB = Endothelin ETB (Homo sapiens, UniProt P24530); assay: Lead Profiling Screen radioligand binding
Melatonin MT1 = Melatonin MT1 (Homo sapiens, UniProt P48039); assay: Lead Profiling Screen radioligand binding
AChE = AChE (Mus musculus, UniProt P21836); assay: AChE activity in mouse forebrain extracts; format: biochemical; settings: concentrations well above the CHT Ki
GABAB1A = GABAB1A (Homo sapiens, UniProt Q9UBS5); assay: Lead Profiling Screen radioligand binding
Glucocorticoid = Glucocorticoid (Homo sapiens, UniProt P04150); assay: Lead Profiling Screen radioligand binding
[6] = system: Glutamate, NMDA, Phancyclidine; assay: Lead Profiling Screen radioligand binding; settings: 10 μM ML352
[7] = pharmacokinetics in male Sprague-Dawley rats; settings: rat
Neuropeptide Y Y1 = Neuropeptide Y Y1 (Homo sapiens, UniProt P25929); assay: Lead Profiling Screen radioligand binding
[8] = system: Calcium Channel L-Type, Benzothiazepine; assay: Lead Profiling Screen radioligand binding; settings: 10 μM ML352
Adrenergic β2 = Adrenergic β2 (Homo sapiens, UniProt P07550); assay: Lead Profiling Screen radioligand binding
Dopamine D42 = Dopamine D42 (Homo sapiens, UniProt P21917, DEL265-296); assay: Lead Profiling Screen radioligand binding
Opiate δ1 (OP1, DOP) = Opiate δ1 (OP1, DOP) (Homo sapiens, UniProt P41143); assay: Lead Profiling Screen radioligand binding

Sequence of AChE (P21836 32-614): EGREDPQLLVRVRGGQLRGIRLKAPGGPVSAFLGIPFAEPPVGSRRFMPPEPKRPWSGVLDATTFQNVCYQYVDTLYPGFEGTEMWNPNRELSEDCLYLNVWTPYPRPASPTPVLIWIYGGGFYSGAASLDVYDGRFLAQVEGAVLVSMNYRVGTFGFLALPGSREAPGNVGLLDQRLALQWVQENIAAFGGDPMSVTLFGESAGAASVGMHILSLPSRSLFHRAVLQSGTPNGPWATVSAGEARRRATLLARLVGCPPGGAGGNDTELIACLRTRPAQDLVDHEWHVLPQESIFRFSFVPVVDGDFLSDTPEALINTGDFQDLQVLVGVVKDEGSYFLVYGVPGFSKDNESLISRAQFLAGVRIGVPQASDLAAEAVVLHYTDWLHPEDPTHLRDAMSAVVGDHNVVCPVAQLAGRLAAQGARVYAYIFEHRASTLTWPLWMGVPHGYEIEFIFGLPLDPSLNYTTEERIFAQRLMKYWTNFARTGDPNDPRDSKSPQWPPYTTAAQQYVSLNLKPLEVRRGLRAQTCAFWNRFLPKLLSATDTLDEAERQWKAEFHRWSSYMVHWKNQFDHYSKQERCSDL
Sequence of Adrenergic α1A (P43140 whole entry): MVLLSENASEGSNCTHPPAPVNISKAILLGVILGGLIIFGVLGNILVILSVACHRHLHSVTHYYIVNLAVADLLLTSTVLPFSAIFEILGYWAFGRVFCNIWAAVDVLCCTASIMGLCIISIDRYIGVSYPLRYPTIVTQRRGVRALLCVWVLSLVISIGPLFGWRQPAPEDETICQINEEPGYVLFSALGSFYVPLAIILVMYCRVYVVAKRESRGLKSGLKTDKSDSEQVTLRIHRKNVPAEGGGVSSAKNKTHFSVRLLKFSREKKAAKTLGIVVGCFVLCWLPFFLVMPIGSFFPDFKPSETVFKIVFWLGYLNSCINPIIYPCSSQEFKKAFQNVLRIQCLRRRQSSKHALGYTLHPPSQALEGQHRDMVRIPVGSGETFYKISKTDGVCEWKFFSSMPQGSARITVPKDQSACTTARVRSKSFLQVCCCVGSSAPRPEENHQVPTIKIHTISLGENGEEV
Sequence of SERT (Q60857 whole entry): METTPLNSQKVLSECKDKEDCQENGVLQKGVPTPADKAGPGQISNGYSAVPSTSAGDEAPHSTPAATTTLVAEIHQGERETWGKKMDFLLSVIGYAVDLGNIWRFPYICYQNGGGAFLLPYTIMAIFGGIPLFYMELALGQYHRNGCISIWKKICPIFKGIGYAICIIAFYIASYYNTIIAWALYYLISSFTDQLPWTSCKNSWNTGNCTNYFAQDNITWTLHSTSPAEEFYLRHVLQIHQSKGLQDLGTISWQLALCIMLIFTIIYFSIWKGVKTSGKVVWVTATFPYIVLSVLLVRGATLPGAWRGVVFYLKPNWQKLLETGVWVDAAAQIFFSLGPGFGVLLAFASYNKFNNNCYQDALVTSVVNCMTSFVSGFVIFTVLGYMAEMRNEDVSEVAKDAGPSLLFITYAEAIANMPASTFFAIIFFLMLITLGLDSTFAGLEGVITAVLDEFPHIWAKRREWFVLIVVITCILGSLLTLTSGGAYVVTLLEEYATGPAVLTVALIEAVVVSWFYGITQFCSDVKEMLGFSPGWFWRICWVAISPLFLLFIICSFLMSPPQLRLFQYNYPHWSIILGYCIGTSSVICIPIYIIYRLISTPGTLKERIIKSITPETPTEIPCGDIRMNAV
Sequence of Calcium Channel N-Type (Q02294 whole entry): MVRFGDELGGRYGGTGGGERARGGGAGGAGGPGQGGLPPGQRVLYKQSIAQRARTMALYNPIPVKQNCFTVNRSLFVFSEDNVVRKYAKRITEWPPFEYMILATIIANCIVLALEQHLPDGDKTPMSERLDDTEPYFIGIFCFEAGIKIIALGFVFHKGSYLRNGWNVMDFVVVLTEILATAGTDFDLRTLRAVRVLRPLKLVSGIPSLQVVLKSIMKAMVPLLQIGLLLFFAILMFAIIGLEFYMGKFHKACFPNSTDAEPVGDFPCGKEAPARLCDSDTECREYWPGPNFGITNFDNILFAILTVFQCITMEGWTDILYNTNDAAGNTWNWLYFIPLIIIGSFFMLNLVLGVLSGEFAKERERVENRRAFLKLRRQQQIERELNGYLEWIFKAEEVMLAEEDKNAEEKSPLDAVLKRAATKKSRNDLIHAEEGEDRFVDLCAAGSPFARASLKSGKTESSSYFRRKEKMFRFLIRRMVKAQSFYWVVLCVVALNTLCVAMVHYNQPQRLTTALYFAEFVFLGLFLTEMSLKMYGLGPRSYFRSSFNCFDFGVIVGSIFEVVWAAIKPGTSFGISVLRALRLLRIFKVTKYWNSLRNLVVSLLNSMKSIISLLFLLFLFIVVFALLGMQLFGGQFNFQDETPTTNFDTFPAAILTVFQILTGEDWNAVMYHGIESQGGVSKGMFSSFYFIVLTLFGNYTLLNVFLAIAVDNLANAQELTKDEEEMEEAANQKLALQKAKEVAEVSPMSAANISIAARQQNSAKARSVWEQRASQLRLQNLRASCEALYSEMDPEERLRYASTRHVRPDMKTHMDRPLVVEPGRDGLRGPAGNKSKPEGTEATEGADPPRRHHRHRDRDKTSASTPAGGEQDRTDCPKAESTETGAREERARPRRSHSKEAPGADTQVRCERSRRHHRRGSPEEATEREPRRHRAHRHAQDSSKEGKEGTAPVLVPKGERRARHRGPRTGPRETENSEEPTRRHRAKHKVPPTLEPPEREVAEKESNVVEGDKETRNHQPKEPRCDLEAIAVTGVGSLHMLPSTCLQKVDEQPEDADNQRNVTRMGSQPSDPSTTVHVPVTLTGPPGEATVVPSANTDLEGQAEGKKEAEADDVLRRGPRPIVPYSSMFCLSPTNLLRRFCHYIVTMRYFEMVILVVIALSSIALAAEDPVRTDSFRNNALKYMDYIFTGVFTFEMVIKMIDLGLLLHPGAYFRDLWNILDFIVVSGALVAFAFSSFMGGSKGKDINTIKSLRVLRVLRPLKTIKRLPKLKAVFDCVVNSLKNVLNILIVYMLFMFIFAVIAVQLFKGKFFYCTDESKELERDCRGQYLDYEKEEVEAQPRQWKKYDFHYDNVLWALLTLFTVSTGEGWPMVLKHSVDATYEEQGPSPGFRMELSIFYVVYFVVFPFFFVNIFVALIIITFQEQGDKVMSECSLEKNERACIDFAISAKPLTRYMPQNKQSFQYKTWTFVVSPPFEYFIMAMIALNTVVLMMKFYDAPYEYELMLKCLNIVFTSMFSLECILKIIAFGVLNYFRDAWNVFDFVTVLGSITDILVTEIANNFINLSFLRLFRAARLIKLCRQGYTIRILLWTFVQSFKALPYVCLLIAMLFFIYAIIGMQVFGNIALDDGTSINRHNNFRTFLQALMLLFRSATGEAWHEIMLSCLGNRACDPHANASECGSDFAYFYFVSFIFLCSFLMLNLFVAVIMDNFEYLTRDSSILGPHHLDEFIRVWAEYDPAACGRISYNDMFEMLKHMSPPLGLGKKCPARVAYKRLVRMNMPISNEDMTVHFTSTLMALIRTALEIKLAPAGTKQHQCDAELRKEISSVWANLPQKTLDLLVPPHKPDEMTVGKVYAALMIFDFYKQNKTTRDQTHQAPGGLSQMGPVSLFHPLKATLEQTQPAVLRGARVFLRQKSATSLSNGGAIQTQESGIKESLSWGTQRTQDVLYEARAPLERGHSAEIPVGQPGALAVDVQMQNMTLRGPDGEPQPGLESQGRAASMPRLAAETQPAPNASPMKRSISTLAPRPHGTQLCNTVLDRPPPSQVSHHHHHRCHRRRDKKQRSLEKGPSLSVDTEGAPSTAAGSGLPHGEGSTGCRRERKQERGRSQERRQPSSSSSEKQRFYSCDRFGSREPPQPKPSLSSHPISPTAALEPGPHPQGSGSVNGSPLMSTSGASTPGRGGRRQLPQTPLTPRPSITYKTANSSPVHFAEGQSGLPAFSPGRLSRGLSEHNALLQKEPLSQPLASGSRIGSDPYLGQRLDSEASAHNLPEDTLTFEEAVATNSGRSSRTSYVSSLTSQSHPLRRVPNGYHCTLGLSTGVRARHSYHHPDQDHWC
Sequence of serotonin transporter (SERT) (P31645 whole entry): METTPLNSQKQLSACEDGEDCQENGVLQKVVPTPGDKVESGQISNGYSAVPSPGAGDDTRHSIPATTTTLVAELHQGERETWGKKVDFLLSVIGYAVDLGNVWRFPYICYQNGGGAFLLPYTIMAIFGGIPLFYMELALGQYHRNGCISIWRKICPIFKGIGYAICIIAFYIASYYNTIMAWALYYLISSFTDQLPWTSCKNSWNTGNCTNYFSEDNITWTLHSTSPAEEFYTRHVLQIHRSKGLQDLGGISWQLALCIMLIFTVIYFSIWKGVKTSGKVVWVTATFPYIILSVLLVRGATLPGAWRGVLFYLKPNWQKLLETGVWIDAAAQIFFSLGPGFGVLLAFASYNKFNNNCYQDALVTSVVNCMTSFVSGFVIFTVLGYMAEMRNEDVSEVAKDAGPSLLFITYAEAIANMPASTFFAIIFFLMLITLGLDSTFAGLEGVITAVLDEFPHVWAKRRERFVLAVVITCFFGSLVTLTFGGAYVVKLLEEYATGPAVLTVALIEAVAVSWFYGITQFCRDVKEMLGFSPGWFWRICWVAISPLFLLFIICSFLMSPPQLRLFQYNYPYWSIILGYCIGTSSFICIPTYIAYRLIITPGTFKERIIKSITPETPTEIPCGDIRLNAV
Sequence of Histamine, H2 (P25021 whole entry): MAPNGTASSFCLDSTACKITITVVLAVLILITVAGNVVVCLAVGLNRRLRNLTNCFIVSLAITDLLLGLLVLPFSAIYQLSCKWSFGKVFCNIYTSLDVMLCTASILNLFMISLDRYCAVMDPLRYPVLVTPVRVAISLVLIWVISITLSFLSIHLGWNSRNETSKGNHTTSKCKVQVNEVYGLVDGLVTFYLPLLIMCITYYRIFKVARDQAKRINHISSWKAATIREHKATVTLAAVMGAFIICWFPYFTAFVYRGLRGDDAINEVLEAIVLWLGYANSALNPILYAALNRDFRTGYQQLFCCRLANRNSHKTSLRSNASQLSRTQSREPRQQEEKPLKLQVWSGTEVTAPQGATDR

In the case of `COc1ccc(C(=O)NCc2cc(C(C)C)no2)cc1OC1CCN(C)CC1` [ML352, N-((3-isopropylisoxazol-5-yl)methyl)-4-methoxy-3-((1-methylpiperidin-4-yl)oxy)benzamide], the “inhibition of DAT” value (DAT) is reported as “fails to inhibit”, the inhibition at 10 µM (Cannabinoid CB1) is reported as 4% and the inhibition at 10 µM (Dopamine D1) is reported as 9%. For the same compound, the CLhep [1] was 40.3 mL/min/kg, the “inhibitory activity at SERT” value [2] was “lack of inhibitory activity” and the inhibition at 10 µM (Adrenergic α1A) was 23%. The inhibition at 10 µM (Calcium Channel N-Type) was -1%, the “increase in steady-state hCHT surface expression” value (WT hCHT) was 43.4 ± 4.7 % of control and the inhibition at 10 µM (Adrenergic α2A) was 43%. The inhibition at 10 µM (Histamine, H2) was 20%, the “inhibition of SERT” value (SERT) was “fails to inhibit” and the “mode of choline uptake inhibition” value (hCHT LV-AA) was “noncompetitively inhibits”. The “effect on [3H]choline accumulation in nontransfected HEK 293 cells” value [3] was under 20%, the “% inhibition” value (Glutamate, Kainate) was “–2%” and the inhibition at 10 µM [4] was 2%. The inhibition at 10 µM (Neuropeptide Y Y2) was 7%, the “% inhibition” value (Potassium Channel [KATP]) was 4% and the inhibition at 10 µM (hERG potassium channel) was 16%. The inhibition at 10 µM (Bradykinin B1) was 6%, the CLhep [5] was 6.9 mL/min/kg and the inhibition at 10 µM (Endothelin ETB) was -2%. For the same compound, the inhibition at 10 µM (Melatonin MT1) was 5%, the “inhibition of AChE” value (AChE) was “no ability; also recorded: lacks activity; also recorded: no inhibition” and the inhibition at 10 µM (GABAB1A) was -9%. For the same compound, the inhibition at 10 µM (Glucocorticoid) was -1%, the “% inhibition” value [6] was “–5%” and the clearance ([7]; in vivo, iv, 1 mg/kg) was 107 mL/min/kg. For the same compound, the half-life ([7]; in vivo, iv, 1 mg/kg) was 30 min, the AUC ([7]; plasma, iv, 1 mg/kg) was 150 ng·h/mL and the AUC ([7]; plasma, po, 2.3 mg/kg) was 77.5 ng·h/mL. It also gave a Cmax ([7]; plasma, po, 2.3 mg/kg) of 32.6 ng/mL, a Tmax ([7]; plasma, po, 2.3 mg/kg) of 15 min and a bioavailability ([7]; plasma, po, 2.3 mg/kg) of 22%. The inhibition at 10 µM (Neuropeptide Y Y1) was -2%, the “% inhibition” value [8] was 3% and the inhibition at 10 µM (Adrenergic β2) was 43%. The inhibition at 10 µM (Dopamine D42) was -3% and the inhibition at 10 µM (Opiate δ1 (OP1, DOP)) was -2%.
